Measured values of several laboratories.
Each line is one published result; the experiments were not run side by side.
CYP2C8: Cytochrome P450 2C8 (CYP2C8, Homo sapiens, UniProt P10632)
DPP4: Dipeptidyl peptidase 4 (DPP4, Homo sapiens, UniProt P27487)
CYP2C9: Cytochrome P450 2C9 (CYP2C9, Homo sapiens, UniProt P11712)
ENAH: Protein enabled homolog (ENAH, UniProt Q8N8S7)

`Cn1nc2c(=O)n(C3CC3)cnc2c1[C@](O)(c1cnc(C(F)(F)F)c(Cl)c1)C(F)(F)F` gave an IC50 of greater than 20 µM (CYP2C8; enzyme activity, inhibitor; human, liver microsomes; pH 7.4).
The IC50 of `CN(C)c1ncnc2c1ncn2[C@@H]1O[C@H](CCl)[C@@H](NC(=O)[C@H](CSC(c2ccccc2)c2ccccc2)NC(=O)OC(C)(C)C)[C@H]1O` is reported as greater than 100 µM (Aminopeptidase N (ANPEP, Homo sapiens, UniProt P15144); enzyme activity, inhibitor, fluorescence).
`Cn1c(=O)cc(N2CCC(N)CC2)n(Cc2nc3ccc(Br)cc3c(=O)n2-c2ccc(Br)cc2)c1=O` has an IC50 of 11.2 µM (DPP4; enzyme activity, inhibitor).
For `CC[C@@](N)(c1cnc(C(F)(F)F)c(Cl)c1)c1c2ncn(C3CC3)c(=O)c2nn1C`, the IC50 was greater than 20 µM (CYP2C9; enzyme activity, inhibitor; human, liver microsomes; pH 7.4).
For `C=C(F)C(=O)N1CCN(c2nc(OC[C@@H]3CCCN3C)nc3c2CCN(c2cccc4cccc(Cl)c24)C3)C[C@@H]1CC#N`, the Ki was 3.2 µM (CYP2C9; enzyme activity, inhibitor; human, liver microsomes).
For `Cn1nc2c(=O)n(C3CC3)ccc2c1[C@](O)(c1cnc(C(F)(F)F)c(Cl)c1)C(F)(F)F`, the IC50 was greater than 20 µM (CYP2C8; enzyme activity, inhibitor; human, liver microsomes; pH 7.4).
With `CC[C@H](C)[C@H](NC(=O)[C@H](Cc1c[nH]cn1)NC(=O)[C@@H](N)CCC(=O)O)C(=O)N1CCC[C@H]1C(=O)N1CCC[C@H]1C(=O)N1CCC[C@H]1C(=O)N1CCC[C@H]1C(=O)N[C@@H](CCCNC(=N)N)C(=O)N1CCC[C@H]1C(=O)N1CCC[C@H]1C(=O)N[C@@H](CCCCN)C(=O)N[C@@H](CCCNC(=N)N)C(=O)O` the Kd was 13 µM (ENAH; binding, FP).
`Cn1cncc1[C@@](N)(c1ccc(Cl)cc1)c1ccc2c(c1)c(-c1cccc(Cl)c1)cc(=O)n2C` has a Ki of 0.35 µM (CYP2C9; enzyme activity, inhibitor; human, liver microsomes).
`CSCC[C@H](NC(=O)[C@H](CCC(=O)O)NC(=O)[C@H](CS)NC(=O)[C@H](CO)NC(=O)[C@H](CC(C)C)NC(=O)[C@H](CCC(=O)O)NC(=O)[C@@H](N)CCC(=O)O)C(=O)N[C@@H](CCC(=O)O)C(=O)NCC(=O)N[C@@H](CC(N)=O)C(=O)N[C@@H](CC(C)C)C(=O)N[C@@H](CCC(=O)O)C(=O)N[C@@H](Cc1c[nH]cn1)C(=O)N[C@@H](CC(C)C)C(=O)N1CCC[C@H]1C(=O)N1CCC[C@H]1C(=O)N1CCC[C@H]1C(=O)N1CCC[C@H]1C(=O)N[C@@H](CCSC)C(=O)N[C@@H](CCC(=O)O)C(=O)N[C@H](C(=O)N[C@@H](CC(C)C)C(=O)N[C@@H](CCSC)C(=O)N[C@@H](CC(=O)O)C(=O)N[C@@H](CCCCN)C(=O)N[C@@H](CO)C(=O)N[C@@H](Cc1ccccc1)C(=O)N[C@@H](C)C(=O)N[C@@H](CO)C(=O)N[C@@H](CC(C)C)C(=O)N[C@@H](CCC(=O)O)C(=O)N[C@@H](CO)C(=O)N1CCC[C@H]1C(=O)N[C@@H](CCC(=O)O)C(=O)N[C@@H](CO)C(=O)O)C(C)C` has a Kd of 3.1 µM (ENAH; binding, fluorescence).
`Cn1c(=O)cc(N2CCC(N)CC2)n(Cc2nc3ccccc3c(=O)n2-c2ccc(F)c(Cl)c2)c1=O` has an IC50 of 35.7 µM (DPP4; enzyme activity, inhibitor).
`CO[C@]1(C(=O)N[C@@H](C)c2ccc(-n3cc(F)cn3)nc2)CC[C@H](c2nc(C)cc(Nc3cc(C)[nH]n3)n2)CC1` gave a Ki of 9.6 µM (CYP2C8; enzyme activity, inhibitor; human, liver microsomes).
`Cn1c(=O)cc(N2CCC(N)CC2)n(Cc2nc3ccc(Br)cc3c(=O)n2-c2cccc(F)c2)c1=O` has an IC50 of 22.1 µM (DPP4; enzyme activity, inhibitor).
For `COc1cc(O)c2c(c1)C(=O)c1cc(C)cc(O)c1C2=O`, the Ki was 3.69 µM (CYP2C9; enzyme activity, inhibitor; human, liver microsomes; pH 7.4).
